Assay results from ChEMBL document CHEMBL1123026, “Preparation and antiarthritic and analgesic activity of 4,5-diaryl-2-(substituted thio)-1H-imidazoles and their sulfoxides and sulfones” (1985).

Key:
Format in all cases: functional
[1] = tested on: Mus musculus; assay: Effective dose by mouse phenyl-p-benzoquinone writhing (PQW)assay after peroral administration; activity value ranges from (0.37-1.22); settings: po
[2] = tested on: Mus musculus; assay: Effective dose by mouse phenyl-p-benzoquinone writhing (PQW)assay after peroral administration; 11.4-59.4; settings: po
[3] = tested on: Rattus norvegicus; assay: Effective dose determined against rat adjuvant arthritis after peroral administration; settings: po
In short: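 Male Lewis rats (130-150 g) given 0.1 mL Mycobacterium butyricum adjuvant (5 mg/mL in mineral oil) s.c. into the right hind paw; arthritis developed for 2 weeks. Groups of 10 matched for severity were dosed orally by gavage in PVA-acacia vehicle (10 mL/kg) for 7 days. Uninjected left paw volume was measured the day after the last dose. Percent decrease was calculated vs arthritic and nonarthritic controls. ED50 was read from a visually fitted semilog dose-response line.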

[4] = tested on: Mus musculus; assay: Effective dose by mouse phenyl-p-benzoquinone writhing (PQW)assay after peroral administration; activity value ranges from (28.6-55.9); settings: po
In short: (§1)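 Fasted (17-21 h) female white mice, 5-20 per double-blind test, dosed orally with compound suspended in 1% methylcellulose. 0.20 mL aqueous 0.01% phenyl-p-benzoquinone given i.p. 6 min before a 10-min observation for stretching/writhing. ED50 (dose protecting 50% of mice) calculated by the moving-average method.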

[5] = tested on: Mus musculus; assay: Effective dose by mouse phenyl-p-benzoquinone writhing (PQW)assay after peroral administration; activity value ranges from (8.4-80.4); settings: po; in short: as §1
[6] = tested on: Rattus norvegicus; assay: Decrease in paw volume by the effect of compound at a dose of 25 mg/kg
In short: (§2)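 Male Lewis rats (130-150 g) got 0.1 mL adjuvant (heat-killed Mycobacterium butyricum, 5 mg/mL in mineral oil) subplantar in the right hind paw and were left 2 weeks. Groups of 10 matched for severity were dosed orally by gavage (PVA-acacia vehicle, 10 mL/kg) for 7 days. Uninjected left hind paw volume was read the next day. % decrease = (arthritic control − treated)/(arthritic − nonarthritic control) × 100; Student's t-test.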

[7] = tested on: Mus musculus; assay: Effective dose by mouse phenyl-p-benzoquinone writhing (PQW)assay after peroral administration; activity value ranges from (0.37-1.52); settings: po
[8] = tested on: Mus musculus; assay: Effective dose by mouse phenyl-p-benzoquinone writhing (PQW)assay after peroral administration; activity value ranges from (4.6 - 21.7); settings: po; in short: as §1
[9] = tested on: Mus musculus; assay: Effective dose by mouse phenyl-p-benzoquinone writhing (PQW)assay after peroral administration; activity value ranges from (20.0-101.0); settings: po; in short: as §1
[10] = tested on: Mus musculus; assay: Effective dose by mouse phenyl-p-benzoquinone writhing (PQW)assay after peroral administration; activity value ranges from (4.8-25.4); settings: po; in short: as §1
[11] = tested on: Mus musculus; assay: Effective dose by mouse phenyl-p-benzoquinone writhing (PQW)assay after peroral administration; activity value ranges from (57.4 - 203.2); settings: po; in short: as §1
[12] = tested on: Mus musculus; assay: Effective dose by mouse phenyl-p-benzoquinone writhing (PQW)assay after peroral administration; activity value ranges from (2.5 - 8.9); settings: po; in short: as §1
[13] = tested on: Mus musculus; assay: Effective dose by mouse phenyl-p-benzoquinone writhing (PQW)assay after peroral administration; activity value ranges from (20.0-81.0); settings: po; in short: as §1
[14] = tested on: Mus musculus; assay: Effective dose by mouse phenyl-p-benzoquinone writhing (PQW)assay after peroral administration; activity value ranges from (0.07-0.50); settings: po
[15] = tested on: Mus musculus; assay: Effective dose by mouse phenyl-p-benzoquinone writhing (PQW)assay after peroral administration; activity value ranges from (0.09 - 0.86); settings: po
[16] = tested on: Mus musculus; assay: Effective dose by mouse phenyl-p-benzoquinone writhing (PQW)assay after peroral administration; activity value ranges from (0.66-2.55); settings: po
[17] = tested on: Mus musculus; assay: Effective dose by mouse phenyl-p-benzoquinone writhing (PQW)assay after peroral administration; activity value ranges from (4.8 - 25.4); settings: po; in short: as §1
[18] = tested on: Rattus norvegicus; assay: Decrease in paw volume by the effect of compound at a dose 100 mg/kg; in short: as §2
[19] = tested on: Mus musculus; assay: Effective dose determined by mouse phenyl-p-benzoquinone writhing (PQW) assay after peroral administration; settings: po; in short: as §1
[20] = tested on: Rattus norvegicus; assay: Decrease in rat paw volume was evaluated at dose 100 mg/kg; in short: as §2
[21] = tested on: Mus musculus; assay: Effective dose by mouse phenyl-p-benzoquinone writhing (PQW)assay after peroral administration; activity value ranges from (18.6-69.6); settings: po; in short: as §1
[22] = tested on: Mus musculus; assay: Effective dose by mouse phenyl-p-benzoquinone writhing (PQW)assay after peroral administration; activity value ranges from (2.6-10.7); settings: po; in short: as §1
[23] = tested on: Mus musculus; assay: Effective dose by mouse phenyl-p-benzoquinone writhing (PQW)assay after peroral administration; 15.5-103; settings: po
[24] = tested on: Mus musculus; assay: Effective dose by mouse phenyl-p-benzoquinone writhing (PQW)assay after peroral administration; activity value ranges from (1.2-4.5); settings: po
[25] = tested on: Mus musculus; assay: Effective dose by mouse phenyl-p-benzoquinone writhing (PQW)assay after peroral administration; activity value ranges from (15.0-77.0); settings: po; in short: as §1
[26] = tested on: Mus musculus; assay: Effective dose by mouse phenyl-p-benzoquinone writhing (PQW)assay after peroral administration; activity value ranges from (0.68-2.89); settings: po
[27] = tested on: Mus musculus; assay: Effective dose by mouse phenyl-p-benzoquinone writhing (PQW)assay after peroral administration; 6.8-17.7; settings: po
[28] = tested on: Mus musculus; assay: Effective dose by mouse phenyl-p-benzoquinone writhing (PQW)assay after peroral administration; activity value ranges from (15.9-183); settings: po; in short: as §1
[29] = tested on: Mus musculus; assay: Effective dose by mouse phenyl-p-benzoquinone writhing (PQW)assay after peroral administration; activity value ranges from (3.2-12.3); settings: po; in short: as §1
[30] = tested on: Rattus norvegicus; assay: Decrease in paw volume was evaluated at dose 50 mg/kg; in short: as §2
[31] = tested on: Rattus norvegicus; assay: Decrease in paw volume by the effect of compound at a dose of 30 mg/kg; in short: as §2
[32] = tested on: Mus musculus; assay: Effective dose by mouse phenyl-p-benzoquinone writhing (PQW)assay after peroral administration; activity value ranges from (8.8-36.8); settings: po; in short: as §1
[33] = tested on: Mus musculus; assay: Effective dose by mouse phenyl-p-benzoquinone writhing (PQW)assay after peroral administration; activity value ranges from (10.9-40.0); settings: po; in short: as §1
[34] = tested on: Mus musculus; assay: Effective dose by mouse phenyl-p-benzoquinone writhing (PQW)assay after peroral administration; 3.1-14.0; settings: po
[35] = tested on: Mus musculus; assay: Effective dose by mouse phenyl-p-benzoquinone writhing (PQW)assay after peroral administration; activity value ranges from (4.9-8.7); settings: po; in short: as §1
[36] = tested on: Rattus norvegicus; assay: Decrease in paw volume by the effect of compound at a dose of 80 mg/kg; in short: as §2

## O=S(=O)(c1nc(-c2ccc(F)cc2)c(-c2ccc(F)cc2)[nH]1)C(F)(F)C(F)F [TIFLAMIZOLE]
[1]
  ED50: 0.67 mg/kg

## C=CCSc1nc(-c2ccc(OC)cc2)c(-c2ccc(OC)cc2)[nH]1
[2]
  ED50: 26 mg/kg
[3]
  ED50: 20 mg/kg

## O=S(=O)(c1nc(-c2ccc(C(F)(F)F)cc2)c(-c2ccccc2)[nH]1)C(F)(F)C(F)F
[4]
  ED50: 40 mg/kg

## COc1ccc(-c2[nH]c(S(C)(=O)=O)nc2-c2ccccc2)cc1
[5]
  ED50: 26 mg/kg
[6]
  Decrease: 33%

## O=S(=O)(c1nc(-c2ccccc2)c(-c2ccccc2)[nH]1)C(F)(F)F
[7]
  ED50: 0.75 mg/kg

## CCS(=O)(=O)c1nc(-c2ccc(OC)cc2)c(-c2ccc(OC)cc2)[nH]1
[3]
  ED50: 6 mg/kg
[8]
  ED50: 10 mg/kg

## O=S(=O)(c1nc(-c2ccc(Cl)cc2)c(-c2ccc(C(F)(F)F)cc2)[nH]1)C(F)(F)C(F)F
[9]
  ED50: 45 mg/kg

## O=S(=O)(c1nc(-c2ccc(Cl)cc2)c(-c2ccc(Cl)cc2)[nH]1)C(F)(F)C(F)F
[3]
  ED50: 0.18 mg/kg
[10]
  ED50: 11 mg/kg

## CS(=O)(=O)c1nc(-c2ccccc2Cl)c(-c2ccccc2Cl)[nH]1
[3]
  ED50: > 50 mg/kg
[11]
  ED50: 108 mg/kg

## [O-][S+](c1nc(-c2ccccc2)c(-c2ccccc2)[nH]1)C(F)(F)C(F)F (configuration not stated)
[12]
  ED50: 4.7 mg/kg

## [O-][S+](c1nc(-c2ccc(F)cc2)c(-c2ccc(F)cc2)[nH]1)C(F)(F)F (configuration not stated)
[3]
  ED50: 0.06 mg/kg
[13]
  ED50: 40 mg/kg

## O=S(=O)(c1nc(-c2ccc(F)cc2)c(-c2ccc(F)cc2)[nH]1)C(F)(F)F
[3]
  ED50: 0.016 mg/kg
[14]
  ED50: 0.19 mg/kg

## COc1ccc(-c2[nH]c(S(=O)(=O)C(F)(F)C(F)F)nc2-c2ccc(F)cc2)cc1
[3]
  ED50: 1.7 mg/kg
[15]
  ED50: 0.28 mg/kg

## [O-][S+](c1nc(-c2ccc(Cl)cc2)c(-c2ccc(Cl)cc2)[nH]1)C(F)F (configuration not stated)
[16]
  ED50: 1.3 mg/kg

## Cc1ccc(-c2nc(S(=O)(=O)C(F)(F)C(F)F)[nH]c2-c2ccc(C)cc2)cc1
[17]
  ED50: 11 mg/kg

## C[S+]([O-])c1nc(-c2ccccc2)c(-c2ccccc2)[nH]1 (configuration not stated)
[18]
  Decrease: 33%
[19]
  ED50: > 100 mg/kg

## CSc1nc(-c2ccccc2)c(-c2ccccc2)[nH]1
[20]
  Decrease: 20%
[19]
  ED50: > 100 mg/kg

## CC[S+]([O-])c1nc(-c2ccc(OC)cc2)c(-c2ccc(OC)cc2)[nH]1 (configuration not stated)
[21]
  ED50: 36 mg/kg

## [O-][S+](CC(F)(F)F)c1nc(-c2ccc(Cl)cc2)c(-c2ccc(Cl)cc2)[nH]1 (configuration not stated)
[3]
  ED50: 2.3 mg/kg
[22]
  ED50: 5.3 mg/kg

## CCCSc1nc(-c2ccc(OC)cc2)c(-c2ccc(OC)cc2)[nH]1
[23]
  ED50: 40 mg/kg

## O=S(=O)(c1nc(-c2ccc(Cl)cc2)c(-c2ccc(Cl)cc2)[nH]1)C(F)F
[24]
  ED50: 2.3 mg/kg

## COc1ccc(-c2nc([S+]([O-])CSC)[nH]c2-c2ccc(OC)cc2)cc1 (configuration not stated)
[3]
  ED50: 28 mg/kg
[25]
  ED50: 34 mg/kg

## O=S(=O)(c1nc(-c2ccc(F)cc2)c(-c2ccc(F)cc2)[nH]1)C(F)F
[26]
  ED50: 1.4 mg/kg

## CCSc1nc(-c2ccc(OC)cc2)c(-c2ccc(OC)cc2)[nH]1
[3]
  ED50: 5 mg/kg
[27]
  ED50: 11 mg/kg

## [O-][S+](CC(F)(F)F)c1nc(-c2ccccc2)c(-c2ccccc2)[nH]1 (configuration not stated)
[28]
  ED50: 54 mg/kg
[3]
  ED50: 75 mg/kg

## O=S(=O)(c1nc(-c2ccc(Cl)cc2)c(-c2ccc(F)cc2)[nH]1)C(F)(F)C(F)F
[29]
  ED50: 6.3 mg/kg

## CSc1nc(-c2cccc(Cl)c2)c(-c2ccccc2)[nH]1
[30]
  Decrease: 43%
[19]
  ED50: > 130 mg/kg

## COc1ccc(-c2nc([S+]([O-])C(C)C)[nH]c2-c2ccc(OC)cc2)cc1 (configuration not stated)
[31]
  Decrease: 36%
[19]
  ED50: > 130 mg/kg

## O=S(=O)(c1nc(-c2ccc(F)cc2)c(-c2ccc(C(F)(F)F)cc2)[nH]1)C(F)(F)C(F)F
[3]
  ED50: > 1 mg/kg
[32]
  ED50: 18 mg/kg

## O=S(=O)(c1nc(-c2cccc(Cl)c2)c(-c2cccc(Cl)c2)[nH]1)C(F)(F)C(F)F
[33]
  ED50: 20.9 mg/kg

## O=S(=O)(c1nc(-c2ccccc2)c(-c2ccccc2)[nH]1)C(F)(F)C(F)Br (configuration not stated)
[34]
  ED50: 6.6 mg/kg

## O=S(=O)(c1nc(-c2ccc(Cl)c(Cl)c2)c(-c2ccccc2)[nH]1)C(F)(F)C(F)F
[3]
  ED50: 0.22 mg/kg
[35]
  ED50: 6.5 mg/kg

## COc1ccc(-c2nc(S(=O)(=O)CS(C)(=O)=O)[nH]c2-c2ccc(OC)cc2)cc1
[36]
  Decrease: 43%
[19]
  ED50: > 130 mg/kg
